Measurements as given in ChEMBL document CHEMBL5724801, “EUbOPEN Chemogenomics Library - Multiplex” (2024).
Several values for one entry are separate records, joined by “and”; a condition that tells them apart may be missing. Equal entries are not always repeated.

System: HEK-293T
Assay: Multiplex assay against HEK293T
Type: toxicity, cell-based
Settings: human
How it was run: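 Live cells carried four stains from seeding: Hoechst33342, BioTracker Green Microtubule Cytoskeleton Dye, MitoTracker Red and Annexin V Alexa Fluor 680. They were imaged on a CQ1 microscope at 37°C and 5% CO2 after compound addition. Using CellPathfinder machine-learning gating, cells were split into Hoechst high-intensity objects or normal cells, normal cells into healthy, pyknosed or fragmented nuclei, and pyknosed cells into mitotic or apoptotic; tubulin, mitochondrial-mass and membrane-permeability phenotypes are per cents of healthy-nucleus cells.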

[1] = 12 h, 1 µM, compound concentration 1 uM
[2] = 12 h, 10 µM, compound concentration 10 uM
[3] = 24 h, 1 µM, compound concentration 1 uM
[4] = 24 h, 10 µM, compound concentration 10 uM
[5] = 48 h, 1 µM, compound concentration 1 uM
[6] = 48 h, 10 µM, compound concentration 10 uM

Structure (SMILES): COc1cc2nc(N3CCN(C(=O)COc4c(OC)cccc4C(C)C)CC3)nc(N)c2cc1OC.Cl.Cl
- Population Apoptotic (%) [1]: 35% and 46%
- Population Fragmented Nuclei (%) [1]: 12% and 8%
- Population Healthy Nuclei (%) [1]: 77% and 81%
- Population Hoechst High Intensity Objects (%) [1]: 5% and 4%
- Population Membrane Permeable-Phenotype (%) [1]: 0%
- Population Mitochondria Different-Phenotype (%) [1]: 48% and 58%
- Population Mitotic Cells (%) [1]: 64% and 53%
- Population Normal (%) [1]: 94% and 95%
- Population Pyknosed Nuclei (%) [1]: 9%
- Population Tubulin-Different-Phenotype (%) [1]: 23% and 18%
- Total Cell Count [1]: 402 and 365
- Population Apoptotic (%) [2]: 52% and 57%
- Population Fragmented Nuclei (%) [2]: 13% and 14%
- Population Healthy Nuclei (%) [2]: 69% and 67%
- Population Hoechst High Intensity Objects (%) [2]: 25% and 18%
- Population Membrane Permeable-Phenotype (%) [2]: 1% and 3%
- Population Mitochondria Different-Phenotype (%) [2]: 74% and 66%
- Population Mitotic Cells (%) [2]: 48% and 42%
- Population Normal (%) [2]: 74% and 81%
- Population Pyknosed Nuclei (%) [2]: 17% and 18%
- Population Tubulin-Different-Phenotype (%) [2]: 81% and 66%
- Total Cell Count [2]: 386 and 286
- Population Apoptotic (%) [3]: 35% and 42%
- Population Fragmented Nuclei (%) [3]: 11% and 8%
- Population Healthy Nuclei (%) [3]: 77% and 84%
- Population Hoechst High Intensity Objects (%) [3]: 5% and 2%
- Population Membrane Permeable-Phenotype (%) [3]: 0%
- Population Mitochondria Different-Phenotype (%) [3]: 27% and 44%
- Population Mitotic Cells (%) [3]: 64% and 57%
- Population Normal (%) [3]: 95% and 97%
- Population Pyknosed Nuclei (%) [3]: 10% and 7%
- Population Tubulin-Different-Phenotype (%) [3]: 19% and 16%
- Total Cell Count [3]: 540 and 472
- Population Apoptotic (%) [4]: 42% and 51%
- Population Fragmented Nuclei (%) [4]: 14% and 13%
- Population Healthy Nuclei (%) [4]: 64% and 59%
- Population Hoechst High Intensity Objects (%) [4]: 29% and 39%
- Population Membrane Permeable-Phenotype (%) [4]: 2%
- Population Mitochondria Different-Phenotype (%) [4]: 68% and 72%
- Population Mitotic Cells (%) [4]: 57% and 48%
- Population Normal (%) [4]: 70% and 60%
- Population Pyknosed Nuclei (%) [4]: 21% and 27%
- Population Tubulin-Different-Phenotype (%) [4]: 69% and 63%
- Total Cell Count [4]: 498 and 286
- Population Apoptotic (%) [5]: 28% and 11%
- Population Fragmented Nuclei (%) [5]: 16% and 15%
- Population Healthy Nuclei (%) [5]: 76% and 78%
- Population Hoechst High Intensity Objects (%) [5]: 2% and 3%
- Population Membrane Permeable-Phenotype (%) [5]: 1% and 0%
- Population Mitochondria Different-Phenotype (%) [5]: 18%
- Population Mitotic Cells (%) [5]: 71% and 88%
- Population Normal (%) [5]: 97% and 96%
- Population Pyknosed Nuclei (%) [5]: 6%
- Population Tubulin-Different-Phenotype (%) [5]: 11% and 12%
- Total Cell Count [5]: 930 and 737
- Population Apoptotic (%) [6]: 31% and 30%
- Population Fragmented Nuclei (%) [6]: 18% and 17%
- Population Healthy Nuclei (%) [6]: 56% and 59%
- Population Hoechst High Intensity Objects (%) [6]: 41% and 46%
- Population Membrane Permeable-Phenotype (%) [6]: 3% and 1%
- Population Mitochondria Different-Phenotype (%) [6]: 48% and 49%
- Population Mitotic Cells (%) [6]: 68% and 69%
- Population Normal (%) [6]: 58% and 53%
- Population Pyknosed Nuclei (%) [6]: 25% and 23%
- Population Tubulin-Different-Phenotype (%) [6]: 56% and 38%
- Total Cell Count [6]: 660 and 430

Structure (SMILES): CCCCCC(O)/C=C/[C@H]1C(=O)CC(O)C1C/C=C\CCCC(=O)O (stereo partly drawn)
- Population Apoptotic (%) [1]: 29% and 39%
- Population Fragmented Nuclei (%) [1]: 8% and 7%
- Population Healthy Nuclei (%) [1]: 80% and 83%
- Population Hoechst High Intensity Objects (%) [1]: 8% and 6%
- Population Membrane Permeable-Phenotype (%) [1]: 0%
- Population Mitochondria Different-Phenotype (%) [1]: 44% and 56%
- Population Mitotic Cells (%) [1]: 70% and 60%
- Population Normal (%) [1]: 91% and 93%
- Population Pyknosed Nuclei (%) [1]: 11% and 9%
- Population Tubulin-Different-Phenotype (%) [1]: 23% and 20%
- Total Cell Count [1]: 409 and 383
- Population Apoptotic (%) [2]: 48% and 54%
- Population Fragmented Nuclei (%) [2]: 6%
- Population Healthy Nuclei (%) [2]: 79% and 77%
- Population Hoechst High Intensity Objects (%) [2]: 9% and 7%
- Population Membrane Permeable-Phenotype (%) [2]: 0%
- Population Mitochondria Different-Phenotype (%) [2]: 48% and 59%
- Population Mitotic Cells (%) [2]: 51% and 46%
- Population Normal (%) [2]: 90% and 92%
- Population Pyknosed Nuclei (%) [2]: 14% and 15%
- Population Tubulin-Different-Phenotype (%) [2]: 31% and 25%
- Total Cell Count [2]: 409 and 343
- Population Apoptotic (%) [3]: 40% and 44%
- Population Fragmented Nuclei (%) [3]: 8% and 7%
- Population Healthy Nuclei (%) [3]: 83% and 84%
- Population Hoechst High Intensity Objects (%) [3]: 3% and 7%
- Population Membrane Permeable-Phenotype (%) [3]: 1% and 0%
- Population Mitochondria Different-Phenotype (%) [3]: 22% and 41%
- Population Mitotic Cells (%) [3]: 59% and 55%
- Population Normal (%) [3]: 96% and 92%
- Population Pyknosed Nuclei (%) [3]: 8% and 7%
- Population Tubulin-Different-Phenotype (%) [3]: 11% and 14%
- Total Cell Count [3]: 611 and 492
- Population Apoptotic (%) [4]: 27% and 44%
- Population Fragmented Nuclei (%) [4]: 10% and 9%
- Population Healthy Nuclei (%) [4]: 75% and 77%
- Population Hoechst High Intensity Objects (%) [4]: 4% and 9%
- Population Membrane Permeable-Phenotype (%) [4]: 0%
- Population Mitochondria Different-Phenotype (%) [4]: 29% and 50%
- Population Mitotic Cells (%) [4]: 72% and 55%
- Population Normal (%) [4]: 95% and 90%
- Population Pyknosed Nuclei (%) [4]: 13%
- Population Tubulin-Different-Phenotype (%) [4]: 16% and 21%
- Total Cell Count [4]: 523 and 388
- Population Apoptotic (%) [5]: 29% and 30%
- Population Fragmented Nuclei (%) [5]: 12% and 13%
- Population Healthy Nuclei (%) [5]: 79% and 81%
- Population Hoechst High Intensity Objects (%) [5]: 1% and 3%
- Population Membrane Permeable-Phenotype (%) [5]: 1% and 2%
- Population Mitochondria Different-Phenotype (%) [5]: 20% and 19%
- Population Mitotic Cells (%) [5]: 70% and 69%
- Population Normal (%) [5]: 98% and 96%
- Population Pyknosed Nuclei (%) [5]: 7% and 5%
- Population Tubulin-Different-Phenotype (%) [5]: 8% and 7%
- Total Cell Count [5]: 864 and 775
- Population Apoptotic (%) [6]: 22% and 51%
- Population Fragmented Nuclei (%) [6]: 12% and 10%
- Population Healthy Nuclei (%) [6]: 79% and 80%
- Population Hoechst High Intensity Objects (%) [6]: 1% and 3%
- Population Membrane Permeable-Phenotype (%) [6]: 0%
- Population Mitochondria Different-Phenotype (%) [6]: 17% and 26%
- Population Mitotic Cells (%) [6]: 77% and 48%
- Population Normal (%) [6]: 98% and 96%
- Population Pyknosed Nuclei (%) [6]: 8%
- Population Tubulin-Different-Phenotype (%) [6]: 7% and 8%
- Total Cell Count [6]: 815 and 544

Structure (SMILES): CC(=O)NCC(=O)N1[C@@H]2CC[C@H]1c1ccc(Nc3ncc(C(F)(F)F)c(NC4CCC4)n3)cc12 [PF-03814735]
- Population Apoptotic (%) [1]: 13.45% and 7.26%
- Population Fragmented Nuclei (%) [1]: 1.8% and 4%
- Population Hoechst High Intensity Objects (%) [1]: 0.36% and 0%
- Population Membrane Permeable-Phenotype (%) [1]: 0% and 5%
- Population Mitochondria Different-Phenotype (%) [1]: 42.86% and 15%
- Population Mitotic Cells (%) [1]: 86.55% and 92.74%
- Population Normal (%) [1]: 99.64% and 100%
- Population Pyknosed Nuclei (%) [1]: 42.81% and 82.67%
- Total Cell Count [1]: 279 and 150
- Population Apoptotic (%) [2]: 22.73% and 21.78%
- Population Fragmented Nuclei (%) [2]: 2.61% and 0.88%
- Population Hoechst High Intensity Objects (%) [2]: 0.65% and 0%
- Population Membrane Permeable-Phenotype (%) [2]: 0%
- Population Mitochondria Different-Phenotype (%) [2]: 27.87% and 27.27%
- Population Mitotic Cells (%) [2]: 77.27% and 78.22%
- Population Normal (%) [2]: 99.35% and 100%
- Population Pyknosed Nuclei (%) [2]: 57.52% and 89.38%
- Population Tubulin-Different-Phenotype (%) [2]: 75.41% and 45.45%
- Total Cell Count [2]: 154 and 113
- Population Apoptotic (%) [3]: 21.25% and 13.04%
- Population Fragmented Nuclei (%) [3]: 1.47% and 2.07%
- Population Healthy Nuclei (%) [3]: 75.07% and 34.48%
- Population Hoechst High Intensity Objects (%) [3]: 0%
- Population Membrane Permeable-Phenotype (%) [3]: 0.78% and 4%
- Population Mitochondria Different-Phenotype (%) [3]: 20.31% and 10%
- Population Mitotic Cells (%) [3]: 78.75% and 86.96%
- Population Normal (%) [3]: 100%
- Population Pyknosed Nuclei (%) [3]: 23.46% and 63.45%
- Total Cell Count [3]: 341 and 145
- Population Apoptotic (%) [4]: 65.09% and 50.43%
- Population Fragmented Nuclei (%) [4]: 0.99% and 0.8%
- Population Hoechst High Intensity Objects (%) [4]: 0%
- Population Membrane Permeable-Phenotype (%) [4]: 0%
- Population Mitochondria Different-Phenotype (%) [4]: 90.53% and 33.33%
- Population Mitotic Cells (%) [4]: 34.91% and 49.57%
- Population Normal (%) [4]: 100%
- Population Pyknosed Nuclei (%) [4]: 52.22% and 92%
- Total Cell Count [4]: 203 and 125
- Population Apoptotic (%) [5]: 15.15% and 12.5%
- Population Fragmented Nuclei (%) [5]: 5.66% and 2.01%
- Population Healthy Nuclei (%) [5]: 86.88% and 71.14%
- Population Hoechst High Intensity Objects (%) [5]: 0%
- Population Membrane Permeable-Phenotype (%) [5]: 3.65% and 1.89%
- Population Mitotic Cells (%) [5]: 84.85% and 87.5%
- Population Normal (%) [5]: 100%
- Total Cell Count [5]: 442 and 149
- Population Apoptotic (%) [6]: 68.24% and 37.78%
- Population Fragmented Nuclei (%) [6]: 2.53% and 2.44%
- Population Healthy Nuclei (%) [6]: 61.6% and 24.39%
- Population Hoechst High Intensity Objects (%) [6]: 0%
- Population Membrane Permeable-Phenotype (%) [6]: 0.68% and 0%
- Population Mitochondria Different-Phenotype (%) [6]: 97.95% and 76.67%
- Population Mitotic Cells (%) [6]: 31.76% and 62.22%
- Population Normal (%) [6]: 100%
- Population Pyknosed Nuclei (%) [6]: 35.86% and 73.17%
- Total Cell Count [6]: 237 and 123
